“Also recorded” adds a separate entry of the source.
Key:
WT human CDKL5 = biological target: T1, WT human CDKL5 (Homo sapiens, UniProt O76039); assay: CDKL5 in vitro kinase assay; assay type: biochemical; conditions: 10 or 100 nM compound, 50 µM ATP, vs untreated WT CDKL5
T1 sequence (O76039 1-960): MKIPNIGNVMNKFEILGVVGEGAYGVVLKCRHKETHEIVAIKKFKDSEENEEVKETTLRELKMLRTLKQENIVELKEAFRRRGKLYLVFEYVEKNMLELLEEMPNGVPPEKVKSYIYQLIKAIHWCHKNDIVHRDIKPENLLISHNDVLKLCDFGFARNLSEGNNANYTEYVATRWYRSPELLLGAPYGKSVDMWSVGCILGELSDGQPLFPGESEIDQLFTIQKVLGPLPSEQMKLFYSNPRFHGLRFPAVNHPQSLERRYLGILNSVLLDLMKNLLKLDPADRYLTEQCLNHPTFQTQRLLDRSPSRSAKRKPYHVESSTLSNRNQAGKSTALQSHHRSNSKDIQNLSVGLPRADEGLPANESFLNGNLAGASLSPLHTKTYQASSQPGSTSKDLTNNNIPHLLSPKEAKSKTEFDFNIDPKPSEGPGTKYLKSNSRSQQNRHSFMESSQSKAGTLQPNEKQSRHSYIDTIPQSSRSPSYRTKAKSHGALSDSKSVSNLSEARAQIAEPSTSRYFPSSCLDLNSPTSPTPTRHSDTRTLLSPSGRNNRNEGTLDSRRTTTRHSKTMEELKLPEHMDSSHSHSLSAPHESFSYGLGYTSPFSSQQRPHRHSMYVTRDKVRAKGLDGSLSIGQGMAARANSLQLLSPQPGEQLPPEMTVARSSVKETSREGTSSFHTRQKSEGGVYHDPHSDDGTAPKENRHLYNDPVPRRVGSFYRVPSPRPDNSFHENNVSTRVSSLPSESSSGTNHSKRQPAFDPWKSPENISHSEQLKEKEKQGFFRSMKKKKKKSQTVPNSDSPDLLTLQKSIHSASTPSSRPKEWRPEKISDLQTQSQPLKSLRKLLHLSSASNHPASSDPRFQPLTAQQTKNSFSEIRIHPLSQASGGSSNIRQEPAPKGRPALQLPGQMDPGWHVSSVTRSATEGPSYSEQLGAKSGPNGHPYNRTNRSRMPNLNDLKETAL
Procedure, shortened: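 FLAG-tagged WT human CDKL5, with a K42R kinase-dead control, was made by HeLa-lysate in vitro translation and purified on cobalt spin columns. Enzyme plus myelin basic protein substrate was incubated in kinase buffer with or without 50 µM ATP at 30 °C for 30 min, with test compound at 10 or 100 nM or DMSO. Read by ADP-Glo. Triplicate; one-way ANOVA with Dunnett's test.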

human motor neurons = assay: Neuroprotection assay, ER stress induced by cyclopiazonic acid; assay type: cell-based; conditions: for Motor neuron survival in response to ER stress: cyclopiazonic acid, 72 hours, 0.16–10 µM; for Motor neuron survival at low concentrations compared with AT-7519: low concentrations (<200 nM)
Procedure, shortened: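 Motor neurons came from NCRM-1 iPSCs carrying a VAChT:TdTomato reporter, differentiated as embryoid bodies for 16 days. They were plated at 2000 cells/well on laminin/poly-ornithine in neurobasal medium with anti-mitotics, B-27, N-2 and GDNF, BDNF, IGF-1 and CNTF. After 48 h, cells were co-treated with cyclopiazonic acid and test compound (4-fold dilutions, 0.16–10 µM, triplicate wells) for 72 h. Calcein AM live cells were counted as % of DMSO-treated survivors.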

[1] = system: S33/37/T41 β-Catenin phosphorylation; assay type: cell-based; conditions: rat primary cortical neurons, 1 hour, dose-response
Procedure, shortened: (§1)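 Cortical neurons were taken from E18.5 Long Evans rat embryos (trypsin 0.25%, 15 min, 37 °C) and plated at 300,000/well on poly-D-lysine/laminin. At DIV11–14, cells were given 5 nM–5 µM test compound or DMSO for 1 h at 37 °C. Lysates were immunoblotted with ECL detection. pEB2 S222 was normalised to total EB2, pβ-catenin to total β-catenin, and CDKL5 to tubulin.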

GSK3β = GSK3β (Homo sapiens, UniProt P49841); assay: GSK3β NanoBRET assay; assay type: cell-based; conditions: GSK3β NanoBRET IC50, tracer K8
CDKL5 kinase domain = biological target: T2, CDKL5 kinase domain (Homo sapiens, UniProt O76039, T169D/Y171E); assay: Thermal shift assay; assay type: binding; conditions: all concentrations evaluated (12.5, 25, or 50 µM)
T2 sequence (O76039 1-303 T169D/Y171E): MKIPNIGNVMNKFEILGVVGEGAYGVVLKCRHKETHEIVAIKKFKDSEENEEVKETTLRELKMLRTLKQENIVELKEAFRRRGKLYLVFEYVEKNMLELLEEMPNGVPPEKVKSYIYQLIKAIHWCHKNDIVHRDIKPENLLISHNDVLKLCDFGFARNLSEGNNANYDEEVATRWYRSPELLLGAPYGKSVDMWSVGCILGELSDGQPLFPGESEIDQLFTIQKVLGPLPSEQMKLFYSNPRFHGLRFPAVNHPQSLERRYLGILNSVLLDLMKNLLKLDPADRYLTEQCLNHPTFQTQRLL
Procedure, shortened: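 The CDKL5 kinase domain (construct boundaries of 4BGQ) was used at 4 µM in 10 mM HEPES-NaOH pH 7.4, 500 mM NaCl with 5× SYPRO Orange. It was incubated with test compound at 12.5, 25 or 50 µM. Fluorescence was recorded on a real-time PCR instrument to derive melting-temperature shifts.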

CDKL5 [2] = biological target: T3, CDKL5 (Homo sapiens, UniProt O76039); assay: CDKL5 split luciferase assay; assay type: binding; conditions: compound 2 vs compound 4
T3 sequence (O76039 1-960): T1 sequence (O76039 1-960)
Procedure, shortened: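 Luminescence-based competition binding assay: test compound displaces an active-site-dependent probe from CDKL5. Run as 12-point dose–response in duplicate to give IC50 values.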

CDKL5 [3] = biological target: T3, CDKL5; assay: CDKL5 NanoBRET in-cell target engagement assay; assay type: cell-based
GSK3α = GSK3α (Homo sapiens, UniProt P49840); assay: GSK3α NanoBRET assay; assay type: cell-based; conditions: GSK3α NanoBRET IC50, tracer K8
S222 EB2 phosphorylation = assay: Western blot of S222 EB2 phosphorylation in rat primary cortical neurons; assay type: cell-based; conditions: 1 hour, 5 nM, 50 nM, 500 nM or 5 µM
Procedure, shortened: as §1

CDKL5 expression = assay: Western blot of CDKL5 expression in rat primary cortical neurons; assay type: cell-based; conditions: 1 hour treatment
Procedure, shortened: as §1

DYRK1B = DYRK1B (Homo sapiens, UniProt Q9Y463); assay: Radiometric HotSpot kinase assay; assay type: biochemical; conditions: enzymatic IC50 values
Procedure, shortened: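 Window was taken from enzymatic IC50s. DYRK1B: radiometric HotSpot assay at ATP Km, 10-point dose–response. GSK3β: radiometric assay at ATP Km, 9-point dose–response.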

Chain of GSK3β (P49841 whole entry, the tested form may be a part): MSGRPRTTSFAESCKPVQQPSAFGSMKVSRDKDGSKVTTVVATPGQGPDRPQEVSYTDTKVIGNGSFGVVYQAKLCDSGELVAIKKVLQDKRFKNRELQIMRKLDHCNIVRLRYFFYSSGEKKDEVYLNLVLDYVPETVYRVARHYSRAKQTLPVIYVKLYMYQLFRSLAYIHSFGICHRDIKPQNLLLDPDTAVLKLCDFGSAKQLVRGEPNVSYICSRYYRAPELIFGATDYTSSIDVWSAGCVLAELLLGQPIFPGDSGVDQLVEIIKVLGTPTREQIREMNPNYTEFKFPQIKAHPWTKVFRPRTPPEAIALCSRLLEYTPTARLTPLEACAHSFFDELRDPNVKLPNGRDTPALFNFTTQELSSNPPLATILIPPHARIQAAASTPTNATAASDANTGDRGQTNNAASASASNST
Chain of DYRK1B (Q9Y463 whole entry): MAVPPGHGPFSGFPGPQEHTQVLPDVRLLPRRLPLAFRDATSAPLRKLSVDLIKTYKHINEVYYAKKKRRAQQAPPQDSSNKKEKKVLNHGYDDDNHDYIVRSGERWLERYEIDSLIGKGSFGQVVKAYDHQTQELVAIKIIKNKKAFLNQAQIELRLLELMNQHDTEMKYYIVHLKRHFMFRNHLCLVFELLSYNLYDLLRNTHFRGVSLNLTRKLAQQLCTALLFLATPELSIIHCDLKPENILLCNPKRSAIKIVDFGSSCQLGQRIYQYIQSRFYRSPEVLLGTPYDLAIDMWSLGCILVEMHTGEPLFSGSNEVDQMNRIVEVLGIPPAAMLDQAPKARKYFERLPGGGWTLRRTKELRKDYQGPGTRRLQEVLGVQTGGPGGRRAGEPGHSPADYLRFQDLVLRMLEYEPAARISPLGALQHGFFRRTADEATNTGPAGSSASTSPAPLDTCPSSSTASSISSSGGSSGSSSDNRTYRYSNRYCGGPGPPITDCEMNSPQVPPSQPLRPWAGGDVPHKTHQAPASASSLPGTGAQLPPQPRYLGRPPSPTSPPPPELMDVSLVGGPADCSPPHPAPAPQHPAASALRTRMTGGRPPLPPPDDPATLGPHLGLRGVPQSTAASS
Chain of GSK3α (P49840 whole entry): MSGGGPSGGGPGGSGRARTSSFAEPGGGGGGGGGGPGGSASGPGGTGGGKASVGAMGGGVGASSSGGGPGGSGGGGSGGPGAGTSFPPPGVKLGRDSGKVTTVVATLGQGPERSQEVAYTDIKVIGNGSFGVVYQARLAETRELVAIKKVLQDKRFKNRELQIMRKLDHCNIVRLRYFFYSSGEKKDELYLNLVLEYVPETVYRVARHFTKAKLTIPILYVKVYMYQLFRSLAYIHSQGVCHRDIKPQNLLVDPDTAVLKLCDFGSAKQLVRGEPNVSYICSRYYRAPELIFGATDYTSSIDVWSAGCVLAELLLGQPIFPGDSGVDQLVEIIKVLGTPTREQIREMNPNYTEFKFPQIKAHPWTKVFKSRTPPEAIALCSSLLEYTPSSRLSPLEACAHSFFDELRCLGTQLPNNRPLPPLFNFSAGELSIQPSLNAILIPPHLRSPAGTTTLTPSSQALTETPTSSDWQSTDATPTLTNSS

CCN1CCN(Cc2ccc(NC(=O)Nc3ccc(Oc4cc(NC)ncn4)cc3)cc2C(F)(F)F)CC1 [AST-487, reference compound]
Effect on CDKL5 kinase activity (WT human CDKL5): robust, dose-dependent inhibition

O=C(NC1CCNCC1)c1n[nH]cc1NC(=O)c1c(Cl)cccc1Cl [AT-7519, N-(4-piperidinyl)-4-(2,6-dichlorobenzoylamino)-1H-pyrazole-3-carboxamide, reference compound]
Motor neuron survival in response to ER stress (human motor neurons): neuroprotective

O=C(Nc1c[nH]nc1C(=O)NC1CCNCC1)c1cc(F)cc(F)c1 [Compound 2, 4-(3,5-difluorobenzamido)-N-(piperidin-4-yl)-1H-pyrazole-3-carboxamide]
Phosphorylation of β-catenin (S33/37/T41) [1]: reduced in a dose-dependent manner
Effect on CDKL5 kinase activity (WT human CDKL5): robust, dose-dependent inhibition
IC50 (GSK3β): < 0.03 µM
Change in melting temperature (ΔTm), CDKL5 (CDKL5 kinase domain): > 6 °C
Fold higher potency than compound 4 in split-luciferase CDKL5 assay (CDKL5 [2]): ~130 fold
IC50 (CDKL5 [3]): 0.0046 µM
Motor neuron survival in response to ER stress (human motor neurons): neuroprotective; also recorded: promote survival of motor neurons
Motor neuron survival at low concentrations compared with AT-7519 (human motor neurons): better promoted motor neuron survival than AT-7519
IC50 (GSK3α): < 0.03 µM
Phosphorylation of EB2 (S222) (S222 EB2 phosphorylation): inhibited in a dose-dependent manner
CDKL5 expression (CDKL5 expression): not altered

O=C(NCC1CCOCC1)c1n[nH]cc1NC(=O)c1c(F)cccc1F [Compound 4, 4-(2,6-difluorobenzamido)-N-((tetrahydro-2H-pyran-4-yl)methyl)-1H-pyrazole-3-carboxamide]
Phosphorylation of β-catenin (S33/37/T41) [1]: reduced in a dose-dependent manner
Effect on CDKL5 kinase activity (WT human CDKL5): No significant difference
Selectivity window between GSK3β and DYRK1B, the next most potently inhibited kinase (DYRK1B): 23 fold
IC50 (CDKL5 [3]): 4.4 µM
Fold less active than compound 2 in CDKL5 NanoBRET (CDKL5 [3]; compound 4 vs compound 2): ~ 1000 ×
Motor neuron survival in response to ER stress (human motor neurons): neuroprotective; also recorded: promote survival of motor neurons
Motor neuron survival at low concentrations compared with AT-7519 (human motor neurons): better promoted motor neuron survival than AT-7519
Phosphorylation of EB2 (S222) (S222 EB2 phosphorylation): only at the highest concentration
CDKL5 expression (CDKL5 expression): not altered

CS(=O)(=O)CCNCc1ccc(-c2ccc3ncnc(Nc4ccc(OCc5cccc(F)c5)c(Cl)c4)c3c2)o1 [lapatinib, reference compound]
Effect on CDKL5 kinase activity (WT human CDKL5): No significant difference
